Laboratory results from ChEMBL document CHEMBL5029154, “Design, Synthesis, and Biological Evaluation of Organic Nitrite (NO2-) Donors as Potential Anticerebral Ischemia Agents” (J Med Chem, 2021).
Activity calls are given as the source filed them. No cut-off for these calls is given here.

How the values were obtained:
[1] = Drug metabolism assessed as nitric oxide release in presence of bovine plasma at 200 uM measured after 1 hr by Griess reagent based assay; type: ADME, cell-free, Bos taurus; details: cattle
[2] = test system: Cortical neurone; test: Neuroprotective activity against in OGD/R-induced Sprague-Dawley rat cortical neuron injury assessed as cell viability pretreated at 1.8 uM for 24 hrs followed by subjected to OGD for 2 hrs measured after 24 hrs under normoxic condition; type: functional, tissue-based
Summary of the method: (§1)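 Cortical neurons were isolated from SD rat cortex by enzymatic digestion, plated on poly-lysine in 10% FBS DMEM, and pretreated 24 h at 1.8 μM in basal medium with 2% B27. OGD was run in glucose/FBS-free DMEM under 1% O₂, followed by 24 h reoxygenation in 10% FBS DMEM. Viability was read by MTT; apoptosis was also assessed. Three independent experiments.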

[3] = Neuroprotective activity against in OGD/R-induced rat primary cortical neuron apoptosis assessed as viable cells pretreated at 1.8 uM for 24 hrs followed by subjected to OGD for 2 hrs measured after 24 hrs under normoxic condition by PI/FITC-H staining based flow cytometry (reference value: 31.55%); type: functional; details: Cortical neurone, read-out: Activity; summary of the method: as §1
[4] = test system: Cortical neurone; test: Effect on Nrf2 mRNA transcript level in OGD/R-induced rat primary cortical neuron pretreated at 1.8 uM for 24 hrs followed by subjected to OGD for 2 hrs measured after 24 hrs under normoxic condition by RT-qPCR analysis; type: functional, tissue-based
Summary of the method: (§2)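 Primary rat cortical neurons were pretreated with 1.8 μM compound for 24 h, given 2 h OGD, then 24 h normoxic culture. Nrf2, HO-1 and NQO1 mRNA were measured by RT-qPCR. Cytoplasmic and nuclear protein (30 μg/lane) were blotted for Nrf2, with lamin A and β-actin as references, and quantified by densitometry as the nuclear:cytoplasmic ratio. Three independent experiments, mean ± SD.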

[5] = Neuroprotective activity against in OGD/R-induced rat cortical neuron apoptosis assessed as early apoptotic cells pretreated at 1.8 uM for 24 hrs followed by subjected to OGD for 2 hrs measured after 24 hrs under normoxic condition by PI/FITC-H staining based flow cytometry (reference value: 58.46%); type: functional, Cortical neurone
[6] = test system: Cortical neurone; test: Induction of HO-1 mRNA transcript level in OGD/R-induced rat primary cortical neuron pretreated at 1.8 uM for 24 hrs followed by subjected to OGD for 2 hrs measured after 24 hrs under normoxic condition by RT-qPCR analysis; type: functional, tissue-based; summary of the method: as §2
[7] = test system: Cortical neurone; test: Induction of NQO1 mRNA transcript level in OGD/R-induced rat primary cortical neuron pretreated at 1.8 uM for 24 hrs followed by subjected to OGD for 2 hrs measured after 24 hrs under normoxic condition by RT-qPCR analysis; type: functional, tissue-based; summary of the method: as §2
[8] = Neuroprotective activity against in OGD/R-induced rat cortical neuron apoptosis assessed as late apoptotic cells pretreated at 1.8 uM for 24 hrs followed by subjected to OGD for 2 hrs measured after 24 hrs under normoxic condition by PI/FITC-H staining based flow cytometry (reference value: 6.31%); type: functional, Cortical neurone
[9] = test system: Cortical neurone; test: Induction of Nrf2 protein level in OGD/R-induced rat primary cortical neuron pretreated at 1.8 uM for 24 hrs followed by subjected to OGD for 2 hrs measured after 24 hrs under normoxic condition by Western blot analysis; type: functional, tissue-based; summary of the method: as §2
[10] = Neuroprotective activity against in OGD/R-induced rat cortical neuron apoptosis assessed as necrotic cells pretreated at 1.8 uM for 24 hrs followed by subjected to OGD for 2 hrs measured after 24 hrs under normoxic condition by PI/FITC-H staining based flow cytometry (reference value: 3.68%); type: functional, Cortical neurone
[11] = test system: Cortical neurone; test: Neuroprotective activity against in OGD/R-induced rat cortical neuron cytotoxicity assessed as decrease in cell viability pretreated at 1.8 uM for 24 hrs followed by subjected to OGD for 2 hrs measured after 24 hrs under normoxic condition by MTT assay; type: functional, tissue-based
Summary of the method: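 Primary rat cortical neurons from enzymatically digested cortex, plated on poly-lysine in DMEM/10% FBS for 4 h. Pretreated 24 h in neuron basal medium with 2% B27, then glucose/FBS-free DMEM at 1% O2. Returned to 10% FBS DMEM under normoxia for 24 h. Viability by MTT; three independent experiments, mean SD.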

[12] = test system: HUVEC; test: Angiogenesis activity in HUVEC cells assessed as increase in tube formation at 1.8 uM measured after 8 hrs by inverted microscopy; type: functional, cell-based; details: Homo sapiens
Summary of the method: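 Early-passage HUVECs (passages 2–6), grown in DMEM with 10% FBS, glutamine, pyruvate and antibiotics, were seeded at 8 × 10⁴ cells/well on Matrigel. They were exposed to vehicle or compound for 8 h at 37 °C, 5% CO₂. Tubes were counted under an inverted microscope.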

Which Drug metabolism [1] does the source give for `O=C1CCCC=C1C[N+](=O)[O-]` here?
Its Drug metabolism is “Metabolite_Detected”.

Which Drug metabolism [1] does the source give for `COC(=O)/C(=C/c1ccccc1)C[N+](=O)[O-]` here?
The Drug metabolism was “Metabolite_Detected”.

What about the Activity [2] of the same molecule?
Its Activity is “Active”.

Which results are given for `O=[N+]([O-])C/C(=C\c1ccccc1)[N+](=O)[O-]`?
Drug metabolism [1]: Metabolite_Detected; Activity [2]: Active

With `CC(C)(C)c1cc(O)ccc1O` [E319] as the molecule, how does the viability at 1.8 µM [3] read?
The viability at 1.8 µM was 84%.

What about the Activity [4] of the same molecule?
Its Activity is “inactive”.

And the Activity [5]?
The Activity was 13.91%.

And the Activity [6]?
Its Activity is “Active”.

And the Activity [7]?
Its Activity is “Active”.

And the Activity [8]?
Its Activity is 1.4%.

What about the Activity [9] of the same molecule?
The Activity was “Active”.

What about the Activity [10] of the same molecule?
The Activity was 0.84%.

Which results are given for `O=N[O-].[Na+]` [SODIUM NITRITE]?
viability at 1.8 µM [3]: 46.9%; Activity [11]: inactive; Activity [4]: inactive; Activity [5]: 50.12%; Activity [8]: 2.47%; Activity [9]: inactive; Activity [10]: 0.51%

Which results are given for `C/C(=C\c1ccccc1)C(=O)c1ccccc1`?
Activity [12]: inactive; Activity [9]: Active

With `N#C/C(=C\c1ccccc1)C[N+](=O)[O-]` as the molecule, how does the Drug metabolism [1] read?
The Drug metabolism was “Metabolite_Detected”.

And the Activity [2]?
The Activity was “Active”.
